These results are taken from ChEMBL document CHEMBL5143713, “Multitarget, Selective Compound Design Yields Potent Inhibitors of a Kinetoplastid Pteridine Reductase 1” (J Med Chem, 2022).

The target in data set [1] is Bifunctional dihydrofolate reductase-thymidylate synthase (Trypanosoma brucei brucei, UniProt Q27783). As to the kind of experiment: Inhibition of recombinant Trypanosoma brucei DHFR-TS expressed in Escherichia coli BL21 (DE3) cells using dihydrofolate as substrate in presence of NADPH by spectrophotometric analysis.
Chain of Bifunctional dihydrofolate reductase-thymidylate synthase (Trypanosoma brucei brucei, UniProt Q27783) (Q27783 whole entry): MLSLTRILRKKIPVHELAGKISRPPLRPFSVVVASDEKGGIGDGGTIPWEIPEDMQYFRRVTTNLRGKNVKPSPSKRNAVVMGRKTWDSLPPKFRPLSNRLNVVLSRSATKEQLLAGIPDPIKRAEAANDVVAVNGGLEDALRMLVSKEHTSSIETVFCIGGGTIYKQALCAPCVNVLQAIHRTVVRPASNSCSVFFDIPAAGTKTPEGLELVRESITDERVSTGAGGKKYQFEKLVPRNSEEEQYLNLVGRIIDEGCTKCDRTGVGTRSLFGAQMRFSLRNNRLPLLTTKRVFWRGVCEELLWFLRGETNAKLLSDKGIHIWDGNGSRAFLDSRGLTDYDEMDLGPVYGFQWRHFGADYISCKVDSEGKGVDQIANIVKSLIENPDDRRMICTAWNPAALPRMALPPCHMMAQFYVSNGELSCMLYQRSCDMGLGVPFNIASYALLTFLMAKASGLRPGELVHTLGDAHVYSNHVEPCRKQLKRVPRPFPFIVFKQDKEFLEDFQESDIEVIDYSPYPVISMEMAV
Data set [2] addresses Bifunctional dihydrofolate reductase-thymidylate synthase (Leishmania major, UniProt P07382). Kind of data set: Inhibition of recombinant Leishmania major DHFR-TS expressed in Escherichia coli BL21 (DE3) cells using dihydrofolate as substrate in presence of NADPH by spectrophotometric analysis.
Data set [3] addresses T1, Pteridine reductase, putative (Trypanosoma brucei, UniProt Q581W1).
T1 sequence (Q581W1 whole entry): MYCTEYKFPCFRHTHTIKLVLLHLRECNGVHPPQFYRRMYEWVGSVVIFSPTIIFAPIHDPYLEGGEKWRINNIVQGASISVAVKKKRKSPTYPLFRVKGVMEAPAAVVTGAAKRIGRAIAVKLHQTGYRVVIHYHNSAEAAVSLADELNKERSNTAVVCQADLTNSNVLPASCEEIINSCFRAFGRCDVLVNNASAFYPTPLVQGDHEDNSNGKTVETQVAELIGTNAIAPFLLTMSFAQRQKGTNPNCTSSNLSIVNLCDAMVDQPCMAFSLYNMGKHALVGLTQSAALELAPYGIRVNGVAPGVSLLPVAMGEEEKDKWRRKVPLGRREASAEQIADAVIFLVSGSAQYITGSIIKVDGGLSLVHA
Kind of data set: Inhibition of recombinant Trypanosoma brucei PTR1 expressed in Escherichia coli BL21 (DE3) cells using H2B as substrate in presence of cytochrome c and NADPH by envision multilabel reader.

The test system of the next data set is 786-0. As to the kind of experiment: Mitochondrial toxicity in human 786-0 cells at 10 uM incubated with compound for 6 hrs followed by incubation with MitoTracker Red chloromethyl-X-rosamine dye for 45 mins by imaging analysis relative to control. It counts as cell-based. Conditions: 786-0, 6 h. The method in brief: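 Tested at 10 μM. 786-O cells kept in RPMI-1640 with 2 mM glutamine, 10% FCS, streptomycin 100 μg/mL and penicillin G 100 U/mL. Mitochondrial toxicity read as MitoTracker Red (chloromethyl-X-rosamine) uptake by high-content imaging.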

For another data set, the target named is CYP2D6 (Homo sapiens, UniProt P10635). Kind of data set: Inhibition of CYP2D6 (unknown origin) expressed in baculovirus-infected insect cells at 10 uM using CYP/Luciferin as substrate incubated for 30 mins in presence of NADPH by luminescence based analysis relative to control. Format: ADME. Conditions: probe CYP/Luciferin. The method in brief: (§1)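 Tested at 10 μM using microsomal preparations of each CYP isoform from baculovirus-infected insect cells on a luminescent P450-Glo platform. The enzyme acts on its substrate to give light, and a fall in luminescence indicates inhibition.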
Chain of CYP2D6 (P10635 whole entry, canonical isoform): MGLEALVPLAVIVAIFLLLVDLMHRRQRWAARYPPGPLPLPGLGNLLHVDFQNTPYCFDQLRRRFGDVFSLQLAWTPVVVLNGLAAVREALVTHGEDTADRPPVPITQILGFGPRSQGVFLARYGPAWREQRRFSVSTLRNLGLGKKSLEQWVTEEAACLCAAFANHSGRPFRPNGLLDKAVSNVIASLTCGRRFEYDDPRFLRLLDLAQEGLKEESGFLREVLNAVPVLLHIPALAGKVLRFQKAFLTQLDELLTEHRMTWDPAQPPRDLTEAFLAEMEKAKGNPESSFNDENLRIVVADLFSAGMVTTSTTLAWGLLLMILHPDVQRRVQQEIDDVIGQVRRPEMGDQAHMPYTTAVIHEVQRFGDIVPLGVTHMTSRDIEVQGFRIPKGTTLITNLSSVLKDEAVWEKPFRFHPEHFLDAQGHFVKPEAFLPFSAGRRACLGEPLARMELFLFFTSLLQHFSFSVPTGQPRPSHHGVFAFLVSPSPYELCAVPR

In another data set the test system is A549. As to the kind of experiment: Cytotoxicity against human A549 cells at 10 uM measured after 48 hrs by Celltiter-Glo assay relative to control. Format: toxicity, cell-based. Conditions: a549, 48 h. Put shortly:
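Tested at 10 μM. A549 cells grown in DMEM with 10% FCS, streptomycin 100 μg/mL and penicillin G 100 U/mL. Viability read as cellular ATP by CellTiter-Glo luminescence.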
A general note: ATP-based viability assays read luminescence as a measure of living cells.

Data set [4] relates to human DHFR versus Leishmania major DHFR. As to the kind of experiment: Selectivity index, ratio of IC50 for human DHFR to IC50 for Leishmania major DHFR. It counts as toxicity. Conditions: read-out: Ratio IC50.
Data set [5] relates to human DHFR versus Trypanosoma brucei DHFR. Kind of data set: Selectivity index, ratio of IC50 for human DHFR to IC50 for Trypanosoma brucei DHFR. Format: toxicity. Conditions: read-out: Ratio IC50.
For a further data set, the target named is T2, Dihydrofolate reductase (Homo sapiens, UniProt P00374).
T2 sequence (P00374 whole entry): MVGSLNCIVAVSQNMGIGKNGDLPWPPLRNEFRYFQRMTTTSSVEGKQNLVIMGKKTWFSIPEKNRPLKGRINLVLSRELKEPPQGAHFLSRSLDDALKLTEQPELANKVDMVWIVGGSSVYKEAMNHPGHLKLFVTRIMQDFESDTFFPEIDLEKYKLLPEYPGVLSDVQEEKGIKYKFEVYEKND
Kind of data set: Inhibition of recombinant human DHFR expressed in Escherichia coli BL21 (DE3) cells using dihydrofolate as substrate in presence of NADPH by spectrophotometric analysis. It counts as toxicity.

Data set [6] has as its system human DHFR versus Trypanosoma brucei PTR1. Kind of data set: Selectivity index, ratio of IC50 for human DHFR to IC50 for Trypanosoma brucei PTR1. It counts as toxicity. Conditions: read-out: Ratio IC50.
Another data set has as its target CYP2C9 (Homo sapiens, UniProt P11712). Kind of data set: Inhibition of CYP2C9 (unknown origin) expressed in baculovirus-infected insect cells at 10 uM using CYP/Luciferin as substrate incubated for 30 mins in presence of NADPH by luminescence based analysis relative to control. Conditions: probe CYP/Luciferin. Format: ADME. Put shortly:
as §1

For data set [7], the system named is human DHFR versus Leishmania major PTR1. Kind of data set: Selectivity index, ratio of IC50 for human DHFR to IC50 for Leishmania major PTR1. Format: toxicity. Conditions: read-out: Ratio IC50.
The target of a further data set is T3, Pteridine reductase 1 (Leishmania major, UniProt Q01782).
T3 sequence (Q01782 whole entry): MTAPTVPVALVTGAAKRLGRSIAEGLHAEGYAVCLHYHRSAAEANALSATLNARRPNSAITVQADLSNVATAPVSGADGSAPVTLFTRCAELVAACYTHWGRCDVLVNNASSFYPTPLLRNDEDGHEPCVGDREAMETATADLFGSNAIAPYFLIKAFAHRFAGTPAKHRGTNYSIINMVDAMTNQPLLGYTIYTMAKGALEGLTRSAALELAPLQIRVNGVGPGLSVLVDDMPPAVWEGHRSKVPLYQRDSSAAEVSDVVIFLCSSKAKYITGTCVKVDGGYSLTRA
Kind of data set: Inhibition of recombinant Leishmania major PTR1 expressed in Escherichia coli BL21 (DE3) cells using H2B as substrate in presence of cytochrome c and NADPH by envision multilabel reader.

In a further data set the target is T4, CYP1A2 (Homo sapiens, UniProt P05177).
T4 sequence (P05177 whole entry): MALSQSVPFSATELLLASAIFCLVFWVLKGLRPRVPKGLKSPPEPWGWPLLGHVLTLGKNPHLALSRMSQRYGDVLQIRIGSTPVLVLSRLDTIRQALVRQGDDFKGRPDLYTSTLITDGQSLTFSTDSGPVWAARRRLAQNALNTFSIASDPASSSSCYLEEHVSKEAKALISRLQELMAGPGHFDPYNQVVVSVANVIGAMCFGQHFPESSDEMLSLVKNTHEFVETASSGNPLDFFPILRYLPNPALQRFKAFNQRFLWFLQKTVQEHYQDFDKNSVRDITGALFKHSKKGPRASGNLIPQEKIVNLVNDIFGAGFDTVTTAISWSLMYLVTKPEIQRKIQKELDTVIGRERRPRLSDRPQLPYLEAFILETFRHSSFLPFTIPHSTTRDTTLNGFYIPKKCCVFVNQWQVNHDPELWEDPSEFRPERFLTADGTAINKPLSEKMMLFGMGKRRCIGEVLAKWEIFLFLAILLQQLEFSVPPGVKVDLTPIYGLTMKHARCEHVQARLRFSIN
Kind of data set: Inhibition of CYP1A2 (unknown origin) expressed in baculovirus-infected insect cells at 10 uM using CYP/Luciferin as substrate incubated for 30 mins in presence of NADPH by luminescence based analysis relative to control. It counts as ADME. Conditions: probe CYP/Luciferin. Put shortly: as §1

The next data set deals with CYP2C19 (Homo sapiens, UniProt P33261). As to the kind of experiment: Inhibition of CYP2C19 (unknown origin) expressed in baculovirus-infected insect cells at 10 uM using CYP/Luciferin as substrate incubated for 30 mins in presence of NADPH by luminescence based analysis relative to control. Format: ADME. Conditions: probe CYP/Luciferin. Put shortly:
as §1

The structures appear in SMILES notation.

Chain of Bifunctional dihydrofolate reductase-thymidylate synthase (Leishmania major, UniProt P07382) (P07382 whole entry): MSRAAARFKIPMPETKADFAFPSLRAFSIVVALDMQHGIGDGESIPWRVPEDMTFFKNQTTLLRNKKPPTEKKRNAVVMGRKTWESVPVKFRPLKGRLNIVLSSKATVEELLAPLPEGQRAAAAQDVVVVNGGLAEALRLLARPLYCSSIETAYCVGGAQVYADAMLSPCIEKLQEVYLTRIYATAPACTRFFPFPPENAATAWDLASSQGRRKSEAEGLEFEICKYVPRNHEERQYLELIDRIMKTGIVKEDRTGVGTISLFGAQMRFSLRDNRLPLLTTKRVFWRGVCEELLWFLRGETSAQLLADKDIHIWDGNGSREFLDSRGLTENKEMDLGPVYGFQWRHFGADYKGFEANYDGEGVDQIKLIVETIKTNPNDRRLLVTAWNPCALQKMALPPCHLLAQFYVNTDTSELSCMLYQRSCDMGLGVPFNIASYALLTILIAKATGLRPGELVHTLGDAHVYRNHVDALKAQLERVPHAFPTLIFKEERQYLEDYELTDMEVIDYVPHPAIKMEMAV
Chain of CYP2C9 (P11712 whole entry): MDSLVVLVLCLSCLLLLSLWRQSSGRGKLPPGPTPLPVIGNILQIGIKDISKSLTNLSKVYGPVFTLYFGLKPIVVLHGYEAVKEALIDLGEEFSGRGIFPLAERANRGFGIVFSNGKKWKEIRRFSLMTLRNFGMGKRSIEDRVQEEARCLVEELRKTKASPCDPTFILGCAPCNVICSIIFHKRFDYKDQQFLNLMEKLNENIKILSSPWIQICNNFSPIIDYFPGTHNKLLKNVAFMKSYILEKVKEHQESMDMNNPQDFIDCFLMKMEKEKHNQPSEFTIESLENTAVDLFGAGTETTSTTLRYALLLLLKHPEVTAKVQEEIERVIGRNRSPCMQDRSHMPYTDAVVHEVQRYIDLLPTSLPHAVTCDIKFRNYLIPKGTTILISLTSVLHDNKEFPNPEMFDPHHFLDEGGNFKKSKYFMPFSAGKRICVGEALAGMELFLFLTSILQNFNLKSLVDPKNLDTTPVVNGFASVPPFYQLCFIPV
Chain of CYP2C19 (P33261 whole entry): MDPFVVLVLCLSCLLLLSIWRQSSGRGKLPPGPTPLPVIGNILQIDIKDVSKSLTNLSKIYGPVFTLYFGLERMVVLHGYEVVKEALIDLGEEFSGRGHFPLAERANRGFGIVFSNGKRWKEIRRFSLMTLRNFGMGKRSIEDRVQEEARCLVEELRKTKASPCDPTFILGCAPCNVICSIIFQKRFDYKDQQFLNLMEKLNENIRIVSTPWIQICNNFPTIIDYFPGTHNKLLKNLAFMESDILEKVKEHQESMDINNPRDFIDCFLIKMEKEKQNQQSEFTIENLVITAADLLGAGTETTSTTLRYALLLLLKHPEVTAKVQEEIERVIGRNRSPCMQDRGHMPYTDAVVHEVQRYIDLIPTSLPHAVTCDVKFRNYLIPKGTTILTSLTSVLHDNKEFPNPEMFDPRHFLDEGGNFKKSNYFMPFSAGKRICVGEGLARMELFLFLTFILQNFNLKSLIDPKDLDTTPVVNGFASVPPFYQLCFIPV

By IC50 is commonly meant the concentration that inhibits the measured activity by half. As usually defined, the inhibition is the change of the read-out against control, counted positive when it falls. For `COC(=O)C1CCN(C(=O)c2ccc(N(CCO)Cc3cnc4nc(N)nc(N)c4n3)cc2)CC1`, the IC50 was determined as 1260 nM in data set [1], 1210 nM in data set [2] and 200 nM in [3]. Further, the Activity was found to be 0% in the data set with 786-0 and 100% in the data set with A549. Moreover, the inhibition at 0.5 h, 10 µM on CYP2D6 was 0%.
As for `COC(=O)C1CCN(C(=O)c2ccc(N(CCCO)Cc3cnc4nc(N)nc(N)c4n3)cc2)CC1`, the IC50 turned out to be 430 nM in data set [1]; 760 nM in data set [2]; 30 nM in data set [3]; 15000 nM at Dihydrofolate reductase; 220 nM on Pteridine reductase 1. The selectivity ratio stood at 20 in data set [4], 35 in data set [5], 500 in data set [6] and 68 in [7]. Also, the figures for the Activity in the data set with 786-0 and in the data set with A549 were 0% and 100%, respectively. Also, the inhibition at 0.5 h, 10 µM at CYP2C9 stood at 17%.
Consider `COC(=O)C1CCN(C(=O)Cc2ccc(NCc3cnc4nc(N)nc(N)c4n3)cc2)CC1`, for which the IC50 in data set [1] amounted to 620 nM; in data set [2], 850 nM; in data set [3], 140 nM; on Dihydrofolate reductase, 35000 nM; on Pteridine reductase 1 it was 1140 nM. The selectivity ratio is 41 in [4], 56 in data set [5], 250 in data set [6] and 31 in data set [7]. Also, the inhibition at 0.5 h, 10 µM on CYP1A2 and at CYP2C19 was 12% throughout. Besides, the results for the Activity with 786-0 and in the data set with A549 were 0% and 100%, respectively.
